# A selection: hits, their analogues and other compounds. The true share with any hit is near 1.5%.
# HNF4A DNA FP: change in binding of human HNF4A to DNA, primary screen, biochemical, fluorescence polarization, FITC-DNA; 1 h; activity change, % at 10 µM; Hepatocyte nuclear factor 4-alpha (Homo sapiens), P41235; 360,000 compounds, 0.3% hits; in the data active means activity change above about 30%, passing the limit was not always enough
# CSN inh: inhibitors of CSN-mediated cullin deneddylation, primary screen, biochemical, fluorescence polarization, uHTS | Purified CSN, SCF-Nedd8-OG deneddylation | inhibition, % at 12.5 µM | AID 651999, 2013 | COP9 signalosome complex subunit 5 (Homo sapiens), Q92905 | 360,000 compounds, 0.38% hits;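 active means pattern-corrected inhibition above about 35%, with an unprinted fluorescence ratio check between 0.5 and 1.5, limit read from the data, passing the limit was not always enough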
#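 test system = HEK293T-derived human Csn5 enzyme | amount = 0.24 nM Csn5 enzyme, final concentration | medium = Tris/NaCl/DTT buffer, pH 7.5 | schedule = 90 min reaction at room temperature | signal = FP | evaluation = inhibition of Csn5 cleavage, % | compound dosing = single dose of 12.5 µM compound with 0.25% DMSO | probe or stimulus = 10 nM SCFSkp2-Nedd8OG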
# Rpn11 inh: Rpn11 (PSMD14) deubiquitinase inhibitors, primary screen, biochemical, fluorescence polarization, uHTS. 26S proteasome non-ATPase regulatory subunit 14 (Homo sapiens), O00487. 360,000 compounds, 0.59% hits. inhibition, % at 20 µM. human 26S proteasome, Ub4-pepOG fluorescence polarization; 20S core pre-blocked with epoxomicin;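 active means inhibition at 20 µM, scaled to each plate's controls, above about 33%, limit read from the data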
# TPT1 inh: Candida albicans TPT1 enzyme inhibitors, primary screen, biochemical, fluorescence polarization. inhibition, % at 5 µM. tRNA 2'-phosphotransferase TPT1 (Candida albicans SC5314). 300,000 compounds, 0.81% hits. AID 1962, 2009. recombinant caTPT1, FP RNA substrate dephosphorylation;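 active means inhibition above the mean of all tested compounds plus 3 SD, set per screening campaign, cut at about 24% in these data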
# caTPT1 confirm: Candida albicans TPT1 inhibitors, confirmation, biochemical, fluorescence polarization, triplicate | shares compounds with TPT1 inh | recombinant caTPT1, RNase T1 coupled | inhibition, % at 5 µM | 2,400 compounds, 74% hits;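 active means inhibition above the primary screen limit, the mean inhibition of all tested compounds plus 3 SD, cut at about 25% in these data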
# RNase T1 counter: RNase T1 inhibitors, counter-screen for TPT1 inhibitor project, biochemical, fluorescence polarization. shares compounds with TPT1 inh. RNase T1 cleavage, 1536-well. inhibition, % at 5 µM. 2,400 compounds, 83% hits. AID 2153, 2009;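 active means inhibition above the solvent-only control well mean plus 3 SD, limit set per screening run, cut at about 23% in these data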;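 further: inhibitors block cleavage so intact labeled substrate keeps polarization high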
# Rpn11 inh conf: Rpn11 (PSMD14) deubiquitinase inhibitors, confirmation, biochemical, fluorescence polarization, single concentration | shares compounds with Rpn11 inh | purified human 26S proteasome, Ub4-pepOG fluorescence polarization; proteasome pretreated with epoxomicin | inhibition, % at 20 µM | 1,900 compounds, 29% hits | AID 602318, 2012
# MMP-2 counter-1: MMP-2 enzyme inhibition, confirmation, counter-screen for RPN11 inhibitor project, biochemical, fluorescence, single concentration; shares compounds with Rpn11 inh; inhibition, % at 20 µM; 1,900 compounds, 4% hits; AID 602330, 2012; recombinant MMP-2, FRET peptide cleavage fluorescence;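 further: human MMP-2 activated beforehand with APMA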
# Target sequence (P08253 whole entry, looked up): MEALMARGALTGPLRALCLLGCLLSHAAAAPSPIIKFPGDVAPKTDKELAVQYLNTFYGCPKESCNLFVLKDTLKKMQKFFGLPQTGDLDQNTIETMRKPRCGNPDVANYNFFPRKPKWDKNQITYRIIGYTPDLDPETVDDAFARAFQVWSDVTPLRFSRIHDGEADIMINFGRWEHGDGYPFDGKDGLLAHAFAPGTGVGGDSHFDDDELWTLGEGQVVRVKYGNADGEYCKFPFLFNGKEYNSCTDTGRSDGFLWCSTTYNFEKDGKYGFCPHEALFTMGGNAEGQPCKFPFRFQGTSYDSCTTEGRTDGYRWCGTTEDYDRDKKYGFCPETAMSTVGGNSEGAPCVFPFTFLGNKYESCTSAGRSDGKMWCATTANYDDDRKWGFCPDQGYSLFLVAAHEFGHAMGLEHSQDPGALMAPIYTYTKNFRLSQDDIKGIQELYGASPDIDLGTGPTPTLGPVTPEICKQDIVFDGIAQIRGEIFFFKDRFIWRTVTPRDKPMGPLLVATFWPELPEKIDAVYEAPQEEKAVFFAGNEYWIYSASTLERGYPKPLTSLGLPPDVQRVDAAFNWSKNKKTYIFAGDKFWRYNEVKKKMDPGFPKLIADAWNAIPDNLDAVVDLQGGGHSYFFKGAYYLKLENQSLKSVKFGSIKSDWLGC
# Thrombin inh: bovine thrombin protease inhibition, confirmation, counter-screen for Rpn11 inhibitor project, biochemical, fluorescence polarization, single concentration. shares compounds with Rpn11 inh. bovine thrombin cleavage of Ub4-pepOG. inhibition, % at 20 µM. 1,900 compounds, 13% hits. AID 602333, 2012;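 active means mean inhibition at least 40% at 20 µM, or signal 3 deviations below plate average, so some actives read negative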
# CSN deneddyl val: Csn5 deneddylation inhibitors, confirmation, biochemical, fluorescence polarization, single concentration, SCF-Nedd8OG substrate. shares compounds with CSN inh. Csn5 deneddylation of SCF-Nedd8OG, 90 min. inhibition, % at 16.6 µM. 540 compounds, 62% hits; in the data active means inhibition above about 50%
# MMP-2 counter-2: MMP-2 protease inhibition counter-screen, confirmation, counter-screen for CSN deneddylation inhibitor project, biochemical, fluorescence, single concentration; 540 compounds, 33% hits; recombinant MMP-2, FRET substrate fluorescence, 60 min; shares compounds with CSN inh; inhibition, % at 16.6 µM; AID 720655, 2013;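 active means corrected plate-normalized z-score of 5 or more, or -5 or less, or inhibition of 15% or more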
# Thrombin cntr: blocks bovine thrombin in a CSN deneddylation counter-screen; shares compounds with CSN inh; bovine thrombin cleavage of Ub4-pepOG, fluorescence polarization; inhibition, % at 16.6 µM; 540 compounds, 49% hits; AID 720656;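 active means inhibition at or above a set limit, with a fluorescence interference ratio between 0.5 and a set maximum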
# HNF4a DNA conf: change in HNF4A binding to DNA, retest, confirmation, biochemical, fluorescence polarization, FITC-DNA. 210 compounds, 99% hits. activity change, % at 12.5 µM. 1 h. shares compounds with HNF4A DNA FP; call rule not given here
# A number is an active result; – = inactive; · = no result given; + = active, no number. Unless noted, no stated cut-off is given here; in the data, active means inhibition above about 40%; inactive means the rest.
SMILES,HNF4A DNA FP,CSN inh,Rpn11 inh,TPT1 inh,caTPT1 confirm,RNase T1 counter,CSN deneddyl val,MMP-2 counter-2,Thrombin cntr,others
COc1ccc(S(=O)(=O)NC(C)C(=O)N2CCCC2)cc1C (centres undefined),–,–,–,·,·,·,·,·,·,
O=C(O)CC(C(=O)O)N1C(=O)/C(=C/C=C/c2ccco2)SC1=S (centres undefined),–,48,64,67,29,36,–,34,49,Rpn11 inh conf=97;MMP-2 counter-1=59;Thrombin inh=–
CCOC(=O)SC1=N/C(=C\c2ccc(N(C)C)cc2)C(=O)S1,79,43,·,82,101,102,80,–,46,
CCN1/C(=C/c2ccc3cc(C)ccc3[n+]2CC)Sc2ccccc21,119,72,·,84,97,103,66,-23,–,
CCCNC(=O)C1(C)CCCN(Cc2csc3ccccc23)C1 (centres undefined),–,–,–,·,·,·,·,·,·,
COc1ccc(Cl)cc1C(=O)Nc1cccc(-c2ccc3nncn3n2)c1,55,137,+,38,55,28,–,18,22,Rpn11 inh conf=76;MMP-2 counter-1=–;Thrombin inh=–
Cc1c(C#N)c(O)[nH]c(=O)c1N=Nc1ccc(Br)cc1C(=O)O,86,56,·,29,43,65,–,–,53,
COc1cc(/C=C2\SC(=S)N(N3CCOCC3)C2=O)ccc1O,–,–,–,–,·,·,·,·,·,
CC1=Nc2ccccc2/C1=C/c1nc(-c2ccc(C)s2)oc1O,54.8,–,·,165.8,179.1,169.6,·,·,·,HNF4a DNA conf=73.6
CCOC(=O)N1C(=O)NC(=O)C1c1ccc(OC)cc1 (centres undefined),–,–,–,·,·,·,·,·,·,
CCCN(CCC)CC(O)Cn1cc(/C=C/C(=O)c2cccs2)c2ccccc21 (centres undefined),–,42,·,61,64,72,71,–,35,
CC(=O)Nc1ccc(S(=O)(=O)NCc2nc(-c3ccc(C)cc3)no2)cc1,–,–,–,–,·,·,·,·,·,

# Screening results from PubChem BioAssay.
